# Diaphorase act: compounds boosting diaphorase resazurin reduction – biochemical, uHTS, resorufin fluorescence, counter-screen for diaphorase-coupled primary assays, primary screen | Diaphorase/resazurin coupled assay, 16 min; hits give high values; 1 = vehicle wells, 0 = NADH-free wells | activation factor at 20 µM | 0.005% of 190,000 active | AID 1229, 2008;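 active means diaphorase activity raised at least twofold by the compound at 20 µM; inactive means activation factor below 2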
#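 Material: Purified diaphorase enzyme from Clostridium kluyveri | Buffer or medium: 50 mM HEPES pH 7.4 with 4.542 mM MgCl2, 0.005% Tween 20 | Times: 16 min enzyme reaction, ambient temperature | Signal: Red resorufin fluorescence at 544/590 nm excitation/emission | Measure: Increased resorufin signal from activators or reducing compounds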
# G6PDH counter: L. mesenteroides G6PDH inhibitors, counter-screen for G6PDH-coupled screening assays, biochemical, Leuconostoc mesenteroides enzyme. inhibition, % at 5 µM. Purified L. mesenteroides G6PDH, diaphorase/resazurin coupled fluorescence, 45 min. glucose-6-phosphate dehydrogenase [Leuconostoc mesenteroides]. 0.12% of 200,000 active
# WT yeast gro inh: growth inhibition of WT strain, primary screen, mitochondrial fusion inhibitor project, WT and mutant strains, chemical genetic; mitochondrial fusion phenotypic screen; inhibition, % at 10 µM; 2.1% of 190,000 active; AID 1362, 2008; in the data active means inhibition above about 58%; tested in S. cerevisiae
# L major viab: Leishmania major promastigote growth inhibition, primary screen; Leishmania major promastigotes, resazurin fluorescence viability; inhibition, % at 10 µM; 9% of 200,000 active; AID 1063, 2008;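 further: promastigotes grown with compound for 44 hours at 28 °C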
# Diaph inh CS: diaphorase inhibitors and chemical oxidizers, primary screen, counter-screen for diaphorase-coupled primary assays, biochemical, uHTS, resorufin fluorescence. AID 1217, 2008. diaphorase resazurin-to-resorufin fluorescence, NADH, 16 min; bacterial (C. kluyveri) enzyme, not human. 0.69% of 190,000 active. inhibition, % at 20 µM;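 active means primary screen inhibition at 20 µM above a set limit, cut at about 50% in these data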;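 further: plate controls were DMSO with full reaction for no effect and wells lacking NADH for full effect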
#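 Test system: Clostridium kluyveri diaphorase enzyme / Quantity: diaphorase at 0.14 U/mL in enzyme working solution / Incubation: 16-min room-temperature incubation before reading / Benchmarks: NADH-free wells as positive control, DMSO-only neutral wells / Signal: resorufin fluorescence 544/590 nm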
# * hit, by the source's call; · = not tested or not shown. Hits are enriched below; roughly 11% of the tested compounds scored in any of these assays. Unless noted, no stated cut-off is given here; in the data, active means inhibition above about 50%; inactive means the rest.
SMILES,Diaphorase act,G6PDH counter,WT yeast gro inh,L major viab,Diaph inh CS
CN1CCN(C(=O)c2ccc(-n3cccc3)cc2)CC1,0.9,2.0,30.8,0.1,12.7
CCOc1cc(CNCCO)c(Cl)cc1OCC(=O)NCCc1ccccc1,1,-0.2,52.9,90.8*,2.8
NCCCCCc1nnc(SCc2ccc(Cl)cc2Cl)o1,1,8.7,2.9,100.3*,1.1
CCOc1cc(C(=O)N/N=C\c2cn(CC)nc2C)cc(OCC)c1OCC,0.9,8.4,6.1,-1.2,11.1
O=C(N/N=C/c1ccccc1Cl)c1n[nH]c2c1CCCC2,1.1,12.2,5.7,89.4*,-13.5
CCCCC(=O)Nc1sc2c(c1C(=O)OCC)CCC(C=O)=C2Cl,0.9,6.2,17.1,99.1*,14.5
O=C(CN1CCCCC1)NC(=O)NCc1ccccc1,1.1,10.5,-23.3,-7.7,-7.6
CC(C)c1ccc(-c2noc(C3CCCN(C(=O)c4ccc(F)cc4F)C3)n2)cc1 (centres undefined),0.9,8.1,72.3*,-3.4,13.2
COc1ccc(C[C@H]2CN3C(=NC[C@H]3Cc3ccccc3)N2CCNC(=O)CCC2CCCCC2)cc1,1.1,1.7,10.6,76.3*,-6.4
Cc1c(Cl)cnc(NC(=O)COC(=O)c2ccc3ncsc3c2)c1Cl,0.8,-3.4,1.8,61.7*,21.6
Cc1ccc(-c2csc(=Nc3cccnc3)n2CCCN2CCCC2=O)cc1C,0.9,0.0,-8.9,19.1,6.8
O=C1c2ccccc2-c2onc3ccc(NCCCn4ccnc4)c1c23,1,16.1,27.2,100.1*,-2.5
COc1ccc(NC(=O)c2ccc(-c3ccccc3)cc2)cc1NS(=O)(=O)c1ccc(F)cc1,0.7,-18.3,-39.1,91.3*,30.0
Cc1cc(/C=C(\C#N)C(=O)Nc2ccc(Cl)cc2)c(C)n1-c1ccc(N2CCOCC2)c([N+](=O)[O-])c1,0.9,-4.5,39.2,100.1*,10.3
O=C(COC(=O)C1(c2ccc(Cl)cc2)CCCC1)N1CCc2ccccc21,0.8,5.5,2.1,2.2,16.6
COC(=O)c1cc(=O)n(CCc2ccccc2)c(=Nc2ccc(F)cc2)s1,0.8,-6.0,7.2,90.3*,18.8
N#Cc1c(SCC(N)=O)nc2c(c1-c1ccc(OCc3ccccc3)cc1)CCCC2,·,·,·,37.4,·
CCC(CC)C(=O)N1c2ccc(F)cc2CCC1C (centres undefined),1,3.3,17.3,-2.2,3.3
CCc1cccc(OCCCCNCCOC)c1,0.8,12.6,12.7,90.4*,18.9
CC(C)CC(NC(=O)C(NC(=O)C1OC2OC(C)(C)OC2C2OC(C)(C)OC12)C(C)C)C(=O)O (centres undefined),0.9,9.3,0.2,43.9,13.2
Cc1ccccc1Cn1cccc1/C=C1/C(=N)N2C=CSC2=NC1=O,0.7,-1.4,10.3,10.4,28.5
Cn1c(=O)c2c(nc(NCc3cccnc3)n2Cc2ccccc2Cl)n(C)c1=O,1,6.3,6.0,17.4,2.7
O=C(CCc1ccccc1)Nc1cc(C(=O)O)cc(C(=O)O)c1,0.9,14.2,-19.7,-6.7,6.0
COC(=O)C(C)(C)ONC(=O)Nc1ccccc1Cl,0.8,-2.8,-8.3,21.4,21.0
COc1cc(CNCc2cccs2)ccc1OCc1cccs1,0.8,0.5,-3.4,99.7*,19.8
SMILES,Diaphorase act,G6PDH counter,WT yeast gro inh,L major viab,Diaph inh CS
CSc1nc(-c2ccc(C)cc2)[nH]c1S(=O)(=O)c1ccccc1,0.8,2.4,-17.8,55.7*,18.8
Cc1noc(C)c1COc1cccc(C(=O)OC(C)C(=O)Nc2ccc3c(c2)OCO3)c1 (centres undefined),0.8,0.6,12.5,59.4*,18.2
CC12CCC(C/C1=N/OC(=O)c1cccc([N+](=O)[O-])c1)C2(C)C (centres undefined),0.9,8.9,13.1,5.4,7.7
Cc1ccc(NC(=O)COc2ccccc2CNC(C)(C)CC(C)(C)C)cc1,0.9,3.4,34.6,100.4*,6.9
O=C(Cc1ccccc1)NC1CCN(Cc2ccccc2)CC1,1,-0.8,-28.8,81.8*,0.1
CCn1c2ccccc2c2cc(NC(=O)CSc3nnc(-c4cccc(Cl)c4)o3)ccc21,0.9,3.2,13.4,88.8*,12.4
O=C(C1=C[C@@H](C2CCCCC2)C[C@@H](OCc2ccc(CO)cc2)O1)N1CCN(Cc2ccccc2)CC1,0.7,11.1,64.4*,39.7,30.5
O=C(c1nnsc1S(=O)c1ccc(Cl)cc1)N1CCOCC1 (centres undefined),1,2.0,38.2,100.5*,3.3
Fc1ccc(-c2ccc(/C=N\n3cnnc3)o2)cc1Cl,1.1,0.0,11.2,95.0*,-5.5
O=C(Cc1ccccc1)NCc1n[nH]c(=S)n1-c1ccc(Br)cc1,0.9,6.5,-17.7,-4.8,6.9
CCS(=O)(=O)N1CCC(C(=O)N2CCN(Cc3ccccc3)CC2)CC1,0.9,5.0,2.9,0.4,9.7
CN1C(=O)/C(=C/c2ccccc2OCc2ccccc2)NC1=S,0.8,10.9,-3.6,-2.4,18.8
Cc1ccccc1OCC(=O)Nc1sc(C(=O)Nc2cccc(C)c2C)c(C)c1C#N,1,12.3,16.3,-11.0,0.9
C=CCN(CC=C)CCOc1ccc2ccccc2c1,0.9,2.4,6.2,41.0,5.1
N[C@@H](Cc1ccc(O)cc1)c1nnc([C@H](CO)NC(=O)C2CCNCC2)o1,0.9,14.1,-4.0,-2.1,10.5
O=C1C=C(Nc2ccccc2O)c2ccccc2C1=O,0.8,55.7*,27.4,99.8*,15.8
FC(F)(F)c1ccc(NC(=S)NCc2ccccc2)cc1,1,0.0,60.1*,1.3,1.1
CCOc1cccc(CNCCO)c1OCc1ccc(Cl)cc1,1,13.3,6.6,10.4,4.5
Cc1ccc(Cl)cc1N1CCN(C(=O)c2cn(C)c(=O)c3c2c2ccccc2n3C)CC1,0.8,-3.7,15.5,54.5*,24.7
Cc1cc(C)n2nc(SCc3cc(=O)oc4ccc5ccccc5c34)nc2n1,0.7,4.7,16.1,39.6,30.3
COc1cccc2c(SCC(=O)N/N=C/c3ccc(O)c(O)c3)cc(C)nc12,0.5,9.8,4.9,-1.3,54.0*
COc1cc2[nH]c(=O)n(CCC(=O)N3CCC(N4CCCCC4)CC3)c(=O)c2cc1OC,0.9,4.5,71.1*,3.0,5.1
O=C(CSc1nnc2scc(-c3ccccc3)n12)Nc1ccc2c(c1)OCCO2,0.9,3.2,73.0*,-7.1,9.2
O=C1c2cnc3nc(SCc4ccccc4)nn3c2CC2c3ccccc3CCN12 (centres undefined),0.9,8.8,80.5*,4.5,6.8
COCC(C)n1c(SCC(=O)N2CCc3ccccc3C2)nc2ccccc2c1=O (centres undefined),0.9,2.2,-0.2,90.5*,8.3

# Bioassay records: PubChem BioAssay, several laboratories
